Experimental data as given in ChEMBL document CHEMBL1134776, “Novel azo derivatives as prodrugs of 5-aminosalicylic acid and amino derivatives with potent platelet activating factor antagonist activity” (J Med Chem, 2001).

Experiments:
Assay type in all cases: functional
Oryctolagus cuniculus = species: Oryctolagus cuniculus; assay: Concentration required to inhibit PAF-induced maximum aggregation by 50%
Procedure, shortened: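 Platelet-rich plasma was prepared by centrifuging blood at 250 g for 10 min at 4 °C, then diluted with platelet-poor plasma (3000g, 10 min) to 3.5 × 10^5 platelets/mm3. Aggregation was induced with C18-PAF (1.5 × 10^-8 M) and read in an aggregometer as maximum aggregation. IC50 came from linear regression of one curve with ≥4 points (15–85% inhibition), each point the mean of 1–3 experiments.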

Rattus norvegicus [1] = species: Rattus norvegicus; assay: Dose required to reduce the lowering of the arterial blood pressure caused by PAF by 50 %.; conditions: read-out: ID50 (the source's name)
Procedure, shortened: (§1)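 Male Sprague-Dawley rats (180–220 g) were anesthetized with pentobarbital (50 mg/kg ip), and blood pressure was recorded from the left carotid artery. Compound in saline (1 mL/kg) was given iv via a femoral vein 3 min before PAF (0.5 µg/kg iv). ID50 came from linear regression of one curve with ≥4 doses (15–85% inhibition), each point the mean of ≥2 experiments.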

Rattus norvegicus [2] = assay: Dose required to reduce the lowering of the arterial blood pressure caused by PAF by 50 % in rats intravenously; conditions: iv, read-out: ID50 (the source's name); procedure, shortened: as §1
Rattus norvegicus [3] = species: Rattus norvegicus; assay: Effect of compound on myeloperoxidase activity was evaluated in rat
Procedure, shortened: (§2)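 Female Wistar rats (180–220 g) were fasted overnight and given 30 mg TNBS in 0.25 mL 50% ethanol intrarectally by cannula inserted 8 cm, under anesthesia. Compounds were dosed orally in 1% methylcellulose for 5 days before induction and 24 h after. Colons were removed at 48 h and blind-scored 0–10 for macroscopic damage. Diarrhea was analyzed by χ2, means by ANOVA, and scores by Mann–Whitney.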

Rattus norvegicus [4] = species: Rattus norvegicus; assay: Effect of compound on LTB4 production was measured in rat; procedure, shortened: as §2
Rattus norvegicus [5] = species: Rattus norvegicus; assay: Damage to the colon observed after 48 hr after colitis induction in rats; procedure, shortened: as §2
Rattus norvegicus [6] = species: Rattus norvegicus; assay: % of rats exhibiting diarrhea; procedure, shortened: as §2
Rattus norvegicus [7] = species: Rattus norvegicus; assay: Colonic weight was measured in rats; procedure, shortened: as §2

Question: For `Cc1nc2cnccc2n1CC1CCN(C(=O)NCc2ccc(N)cc2)CC1`, which IC50 (Oryctolagus cuniculus) is on record?
Answer: The IC50 was 1550 nM.

Question: And the ED50 (Rattus norvegicus [1])?
Answer: Its ED50 is 2.42 mg/kg.

Question: How did the IC50 (Oryctolagus cuniculus) turn out when `CCOC(=O)N(CC(=O)N1CCC(Cn2c(C)nc3cnccc32)CC1)c1ccc(N)cc1` was run?
Answer: The IC50 was 250 nM.

Question: Which IC50 (Oryctolagus cuniculus) does the source give for `Cc1nc2cnccc2n1CC1CCN(C(=O)/C=C(/c2ccccc2)c2ccc(N)cc2)CC1` here?
Answer: The IC50 was 8 nM.

Question: What about the ED50 (Rattus norvegicus [1]) of the same compound?
Answer: Its ED50 is 0.029 mg/kg.

Question: With `Cc1nc2cnccc2n1CC1CCN(C(=O)CC(Nc2ccc(N)cc2)c2ccccc2)CC1` (stereo unspecified) as the compound, how does the IC50 (Oryctolagus cuniculus) read?
Answer: The IC50 was 29 nM.

Question: What about the ED50 (Rattus norvegicus [1]) of the same compound?
Answer: Its ED50 is 0.11 mg/kg.

Question: Which results are given for `Cc1nc2cnccc2n1Cc1ccc(S(=O)(=O)N[C@@H](CC(C)C)C(=O)NCc2ccc(N)cc2)cc1`?
Answer: ED50 (Rattus norvegicus [2]): 0.075 mg/kg; IC50 (Oryctolagus cuniculus): 120 nM

Question: For `Cc1nc2cnccc2n1CC1CCN(C(=O)/C=C(\c2ccccc2)c2ccc(N)cc2)CC1`, which IC50 (Oryctolagus cuniculus) is on record?
Answer: The IC50 was 5 nM.

Question: And the ED50 (Rattus norvegicus [1])?
Answer: Its ED50 is 0.01 mg/kg.

Question: `CCOC(=O)[C@H](CC(C)C)N(C(=O)c1ccc(/N=N\c2ccc(O)c(C(=O)O)c2)cc1)S(=O)(=O)c1ccc(Cn2c(C)nc3cnccc32)cc1` was tested. Which IC50 (Oryctolagus cuniculus) did it give?
Answer: The IC50 was 1470 nM.

Question: And the ED50 (Rattus norvegicus [1])?
Answer: Its ED50 is 0.47 mg/kg.

Question: With `Cc1nc2cnccc2n1Cc1ccc(S(=O)(=O)N(C)c2cccc(N)c2)cc1` as the compound, how does the ED50 (Rattus norvegicus [2]) read?
Answer: The ED50 was 0.22 mg/kg.

Question: And the IC50 (Oryctolagus cuniculus)?
Answer: Its IC50 is 300 nM.

Question: With `CCOC(=O)C(CC(=O)N1CCC(Cn2c(C)nc3cnccc32)CC1)c1ccc(N)cc1` (stereo unspecified) as the compound, how does the IC50 (Oryctolagus cuniculus) read?
Answer: The IC50 was 74 nM.

Question: And the ED50 (Rattus norvegicus [1])?
Answer: Its ED50 is 0.56 mg/kg.

Question: What does the source list for `Cc1nc2cnccc2n1CC1CCN(C(=O)CC(C)(C)c2ccc(/N=N\c3ccc(O)c(C(=O)O)c3)cc2)CC1`?
Answer: IC50 (Oryctolagus cuniculus): 1600 nM; ED50 (Rattus norvegicus [1]): 0.11 mg/kg

Question: For `Cc1nc2cnccc2n1CC1CCN(C(=O)/C=C(/c2ccccc2)c2ccc(/N=N\c3ccc(O)c(C(=O)O)c3)cc2)CC1`, which Activity (Rattus norvegicus [3]) is on record?
Answer: Its Activity is <445.9 U (g of tissue)-1.

Question: What about the Production (Rattus norvegicus [4]) of the same compound?
Answer: Its Production is <4.5 ng (g of tissue)-1.

Question: And the IC50 (Oryctolagus cuniculus)?
Answer: The IC50 was 4100 nM.

Question: What about the ED50 (Rattus norvegicus [1]) of the same compound?
Answer: Its ED50 is 2.81 mg/kg.

Question: And the Damage score (Rattus norvegicus [5])?
Answer: Its Damage score is <7.5 0-10.

Question: And the Animals (Rattus norvegicus [6])?
Answer: Its Animals is under 25%.

Question: And the Colonic weight (Rattus norvegicus [7])?
Answer: The Colonic weight was under 149.6 mg/cm.

Question: For `Cc1nc2cnccc2n1CC1CCN(C(=O)CN(c2ccccc2)S(=O)(=O)c2ccc(/N=N\c3ccc(O)c(C(=O)O)c3)cc2)CC1`, which IC50 (Oryctolagus cuniculus) is on record?
Answer: The IC50 was 4010 nM.

Question: What about the ED50 (Rattus norvegicus [1]) of the same compound?
Answer: The ED50 was 0.19 mg/kg.

Question: How did the IC50 (Oryctolagus cuniculus) turn out when `Cc1nc2cnccc2n1CC1CCN(C(=O)CN(C)C(=O)c2ccc(N)cc2)CC1` was run?
Answer: The IC50 was 1270 nM.

Question: For `CCOC(=O)[C@H](CC(C)C)N(Cc1ccc(/N=N\c2ccc(O)c(C(=O)O)c2)cc1)S(=O)(=O)c1ccc(Cn2c(C)nc3cnccc32)cc1`, which IC50 (Oryctolagus cuniculus) is on record?
Answer: The IC50 was 490 nM.

Question: And the ED50 (Rattus norvegicus [1])?
Answer: Its ED50 is 1.31 mg/kg.

Question: `Cc1nc2cnccc2n1CC1CCN(C(=O)C(C)c2ccc(N)cc2)CC1` (stereo unspecified) was tested. Which IC50 (Oryctolagus cuniculus) did it give?
Answer: The IC50 was 430 nM.

Question: And the ED50 (Rattus norvegicus [1])?
Answer: The ED50 was 1.47 mg/kg.

Question: With `CCOC(=O)NC(CC(=O)N1CCC(Cn2c(C)nc3cnccc32)CC1)c1ccc(N)cc1` (stereo unspecified) as the compound, how does the IC50 (Oryctolagus cuniculus) read?
Answer: The IC50 was 270 nM.

Question: And the ED50 (Rattus norvegicus [1])?
Answer: The ED50 was 0.13 mg/kg.

Question: Which IC50 (Oryctolagus cuniculus) does the source give for `CCOC[C@H](CC(C)C)N(Cc1ccc(N)cc1)S(=O)(=O)c1ccc(Cn2c(C)nc3cnccc32)cc1` here?
Answer: The IC50 was 16 nM.

Question: Which IC50 (Oryctolagus cuniculus) does the source give for `Cc1nc2cnccc2n1CC1CCN(C(=O)CC(C)c2ccc(N)cc2)CC1` (stereo unspecified) here?
Answer: The IC50 was 11 nM.

Question: And the ED50 (Rattus norvegicus [1])?
Answer: Its ED50 is 0.24 mg/kg.

Question: For `CCOC[C@H](CC(C)C)N(C(=O)c1ccc(N)cc1)S(=O)(=O)c1ccc(Cn2c(C)nc3cnccc32)cc1`, which ED50 (Rattus norvegicus [2]) is on record?
Answer: Its ED50 is 0.3 mg/kg.

Question: And the IC50 (Oryctolagus cuniculus)?
Answer: Its IC50 is 1280 nM.

Question: With `CCOC(=O)[C@H](CC(C)C)N(Cc1ccc(N)cc1)S(=O)(=O)c1ccc(Cn2c(C)nc3cnccc32)cc1` as the compound, how does the IC50 (Oryctolagus cuniculus) read?
Answer: The IC50 was 12 nM.

Question: What does the source list for `Cc1nc2cnccc2n1CC1CCN(C(=O)CN(CC(C)C)S(=O)(=O)c2ccc(N)cc2)CC1`?
Answer: ED50 (Rattus norvegicus [2]): 0.029 mg/kg; IC50 (Oryctolagus cuniculus): 610 nM

Question: How did the IC50 (Oryctolagus cuniculus) turn out when `Cc1nc2cnccc2n1CC1CCN(C(=O)CN(c2ccccc2)S(=O)(=O)c2ccc(N)cc2)CC1` was run?
Answer: Its IC50 is 75 nM.

Question: For `Cc1nc2cnccc2n1Cc1ccc(S(=O)(=O)N(C)[C@@H](CC(C)C)C(=O)NCc2cccc(N)c2)cc1`, which ED50 (Rattus norvegicus [2]) is on record?
Answer: Its ED50 is 0.28 mg/kg.

Question: What about the IC50 (Oryctolagus cuniculus) of the same compound?
Answer: The IC50 was 250 nM.

Question: Which IC50 (Oryctolagus cuniculus) does the source give for `Cc1nc2cnccc2n1CC1CCN(C(=O)/C=C/c2ccc(N)cc2)CC1` here?
Answer: The IC50 was 1200 nM.

Question: What about the ED50 (Rattus norvegicus [1]) of the same compound?
Answer: The ED50 was 1.23 mg/kg.

Question: Which results are given for `Cc1nc2cnccc2n1CC1CCN(C(=O)CC(NC(=O)c2ccc(N)cc2)c2ccccc2)CC1` (stereo unspecified)?
Answer: IC50 (Oryctolagus cuniculus): 2200 nM; ED50 (Rattus norvegicus [1]): 0.19 mg/kg

Question: For `CCOC[C@H](CC(C)C)N(Cc1ccc(/N=N\c2ccc(O)c(C(=O)O)c2)cc1)S(=O)(=O)c1ccc(Cn2c(C)nc3cnccc32)cc1`, which IC50 (Oryctolagus cuniculus) is on record?
Answer: Its IC50 is 400 nM.

Question: And the ED50 (Rattus norvegicus [1])?
Answer: Its ED50 is 2.51 mg/kg.

Question: What does the source list for `CCOC(=O)[C@H](Cc1ccc(N)cc1)NS(=O)(=O)c1ccc(Cn2c(C)nc3cnccc32)cc1`?
Answer: ED50 (Rattus norvegicus [2]): 0.19 mg/kg; IC50 (Oryctolagus cuniculus): 740 nM

Question: For `Cc1nc2cnccc2n1CC1CCN(C(=O)/C=C(\c2ccccc2)c2ccc(/N=N\c3ccc(O)c(C(=O)O)c3)cc2)CC1`, which IC50 (Oryctolagus cuniculus) is on record?
Answer: The IC50 was 7300 nM.

Question: Which results are given for `C/C(=C\C(=O)N1CCC(Cn2c(C)nc3cnccc32)CC1)c1ccc(N)cc1`?
Answer: IC50 (Oryctolagus cuniculus): 60 nM; ED50 (Rattus norvegicus [1]): 0.17 mg/kg

Question: With `Cc1nc2cnccc2n1CC1CCN(C(=O)CC(C)(C)c2ccc(N)cc2)CC1` as the compound, how does the IC50 (Oryctolagus cuniculus) read?
Answer: Its IC50 is 19 nM.

Question: `CCOC(=O)[C@H](CC(C)C)N(C(=O)c1ccc(N)cc1)S(=O)(=O)c1ccc(Cn2c(C)nc3cnccc32)cc1` was tested. Which IC50 (Oryctolagus cuniculus) did it give?
Answer: The IC50 was 30 nM.

Question: How did the IC50 (Oryctolagus cuniculus) turn out when `CCOC(=O)[C@H](Cc1ccc(N)cc1)NC(=O)N1CCC(Cn2c(C)nc3cnccc32)CC1` was run?
Answer: Its IC50 is 32 nM.

Question: What about the ED50 (Rattus norvegicus [1]) of the same compound?
Answer: Its ED50 is 1.13 mg/kg.

Question: For `Cc1nc2cnccc2n1CC1CCN(C(=O)/C=C(/c2ccccc2)c2cccc(N)c2)CC1`, which IC50 (Oryctolagus cuniculus) is on record?
Answer: The IC50 was 190 nM.

Question: For `CCOC(=O)[C@H](CC(C)C)N(Cc1cccc(N)c1)S(=O)(=O)c1ccc(Cn2c(C)nc3cnccc32)cc1`, which IC50 (Oryctolagus cuniculus) is on record?
Answer: Its IC50 is 17 nM.

Question: And the ED50 (Rattus norvegicus [1])?
Answer: The ED50 was 0.043 mg/kg.

Question: `Cc1nc2cnccc2n1CC1CCN(C(=O)NC(C)c2ccc(N)cc2)CC1` (stereo unspecified) was tested. Which IC50 (Oryctolagus cuniculus) did it give?
Answer: The IC50 was 1600 nM.

Question: Which IC50 (Oryctolagus cuniculus) does the source give for `O=C(O)CCNC(=O)c1ccc(/N=N/c2ccc(O)c(C(=O)O)c2)cc1` [BALSALAZIDE] here?
Answer: The IC50 was over 200000 nM.

Question: Which Activity (Rattus norvegicus [3]) does the source give for `O=C(O)c1cc(/N=N/c2ccc(S(=O)(=O)Nc3ccccn3)cc2)ccc1O` [SULFASALAZINE] here?
Answer: The Activity was 683.3 U (g of tissue)-1.

Question: What about the IC50 (Oryctolagus cuniculus) of the same compound?
Answer: Its IC50 is over 200000 nM.

Question: What about the Damage score (Rattus norvegicus [5]) of the same compound?
Answer: Its Damage score is 8 0-10.

Question: What about the Animals (Rattus norvegicus [6]) of the same compound?
Answer: The Animals was 62.5%.

Question: What about the Colonic weight (Rattus norvegicus [7]) of the same compound?
Answer: Its Colonic weight is 154.4 mg/cm.
